Results collected from several papers.
Each line is one published result; the experiments were not run side by side. pIC50: −log10 of the molar value.
Action: inhibitor
ACSL4: Long-chain-fatty-acid--CoA ligase 4 (ACSL4, Homo sapiens, UniProt O60488)
CDK7 with cyclin H: Cyclin-dependent kinase 7, with cyclin H (CDK7, Homo sapiens, UniProt P50613)
HDAC6: Protein deacetylase HDAC6 (HDAC6, Homo sapiens, UniProt Q9UBN7)

| SMILES | target | effect on | technique | pIC50 |
| --- | --- | --- | --- | --- |
| Cc1c(C)c2c(c(C)c1O)CCC(C)(COc1ccc(CC3SC(=O)NC3=O)cc1)O2 (stereo not shown) | ACSL4 | enzyme activity | – | 4.58 |
| Cc1cc(O)c(-c2ccc([C@@H](C)CN(C)C)cc2)c2c1[nH]c(=O)c1sccc12 | CDK7 with cyclin H | enzyme activity | – | < 6.00 |
| CN(C)C(=O)c1cc2cnc(Nc3ccc(-c4ccc5c(=O)cc(N6CCOCC6)oc5c4)cc3)nc2n1C1CCCC1 | CDK7 with cyclin H | enzyme activity | – | < 5.00 |
| O=C1CCC(c2ccc(OCC(=O)OCCCCc3cn(CCCCCCN4CCc5c(c6ccccc6n5Cc5ccc(C(=O)NO)cc5)C4)nn3)cc2)C(=O)N1 (stereo not shown) | HDAC6 | enzyme activity | fluorescence | 7.31 |
| CNS(=O)(=O)c1ccc(Nc2ncc3cc(Cl)c(=O)n(C4CCCC4)c3n2)c(C)c1 | CDK7 with cyclin H | enzyme activity | radiometric | 5.80 |
| COC(=O)/C=C/c1ccc(OCCN(C)c2ccccc2)cc1 | ACSL4 | enzyme activity | – | 5.82 |
| N=C(N)c1ccc(OCCCCCOc2ccc(C(=N)N)cc2)cc1 | Prothrombin (F2, Homo sapiens, UniProt P00734) | enzyme activity | absorbance | < 4.00 |
| CCc1ccc(CCOc2ccc(CC3SC(=O)NC3=O)cc2)nc1 (stereo not shown) | ACSL4 | enzyme activity | – | 5.19 |
| O=C(NO)c1ccc(Cn2cnc3c(Nc4cccc([N+](=O)[O-])c4)ncnc32)cc1 | HDAC6 | enzyme activity | fluorescence | > 8.70 |
| COC(=O)CCc1ccc(OCCN(C)c2ccccc2)cc1 | ACSL4 | enzyme activity | – | 5.07 |
| CNS(=O)(=O)c1ccc(Nc2ncc(C(F)(F)F)c(N3CCC[C@](C)(O)C3)n2)c(C)c1 | CDK7 with cyclin H | enzyme activity | radiometric | 5.79 |
| COC(=O)/C=C/c1ccc(OCCN(C)C(=O)c2ccccc2)cc1 | Long-chain-fatty-acid--CoA ligase 4 (ACSL4, Homo sapiens, UniProt O60488, Q302M) | enzyme activity | – | 5.15 |
| N=C(N)NCCCC(=O)O | Alkaline phosphatase, tissue-nonspecific isozyme (Rattus norvegicus, UniProt P08289) | enzyme activity in cells | absorbance | 1.82 |
| COc1ccc(N(Cc2csc(-c3ccc(Br)cc3)n2)C(=O)CCCCCC(=O)NO)cc1 | HDAC6 | enzyme activity | – | 8.49 |
| CNS(=O)(=O)c1ccc(Nc2ncc(C(F)(F)F)c([C@H]3CC[C@](C)(O)CC3)n2)c(C)c1 | CDK7 with cyclin H | enzyme activity | radiometric | 5.67 |
| CN(CCOc1ccc(CC2SC(=O)NC2=O)cc1)c1ccccn1 (stereo not shown) | ACSL4 | enzyme activity | – | 5.96 |
| CCc1oc2cc(F)c(F)cc2c1C(=O)c1cc(Br)c(O)c(Br)c1 | Solute carrier organic anion transporter family member 2B1 (SLCO2B1, Homo sapiens, UniProt O94956) | transporter uptake | radiometric | 6.87 |
| COc1ccc(N(Cc2csc(-c3ccc(C)cc3)n2)C(=O)CCCCCC(=O)NO)cc1 | HDAC6 | enzyme activity | – | 8.60 |
| CN(CCCCCCNC(=O)COc1ccc(C2CCC(=O)NC2=O)cc1)Cc1cn(Cc2ccc(C(=O)NO)cc2)c2ccccc12 (stereo not shown) | HDAC6 | enzyme activity | fluorescence | 7.51 |
| CN(CCCOc1ccc(CC2SC(=O)NC2=O)cc1)c1ccccc1 (stereo not shown) | ACSL4 | enzyme activity | – | 6.22 |
| O=C(CNc1cccc2c1C(=O)N(C1CCC(=O)NC1=O)C2=O)NCCCCCCN1CCc2c(c3ccccc3n2Cc2ccc(C(=O)NO)cc2)C1 (stereo not shown) | HDAC6 | enzyme activity | fluorescence | 7.40 |
| O=C(NO)c1ccc(Cn2cnc3c(Nc4ccc(Br)cc4F)ncnc32)cc1 | HDAC6 | enzyme activity | fluorescence | 8.04 |
| CN(CCOc1ccccc1)c1ccccn1 | ACSL4 | enzyme activity | – | < 4.30 |
| COCCN1CCN(Cc2ccc(-c3n[nH]c4c3C(=O)c3c(NC(=O)NN5CCOCC5)cccc3-4)cc2)CC1 | Protein kinase 6 (Plasmodium falciparum, UniProt Q8IDW1) | enzyme activity | radiometric | 6.08 |
| COC(=O)c1cc(OC)c2c(c1-c1c(C(=O)OC)cc(OC)c3c1OCO3)OCO2 | Liver carboxylesterase 1 (CES1, Homo sapiens, UniProt P23141) | enzyme activity | – | 4.94 |
